{"source": "ChEMBL document CHEMBL5674868", "about": "“Cancer Cells Hijack PRC2 to Modify Multiple Cytokine Pathways” (PLoS One, 2015)", "type_in_all_cases": "cell-based", "key": {"[1]": {"molecular_target": "Histone-lysine N-methyltransferase EZH2 (Homo sapiens) (UniProt Q15910)", "sequence (Q15910 whole entry, looked up)": "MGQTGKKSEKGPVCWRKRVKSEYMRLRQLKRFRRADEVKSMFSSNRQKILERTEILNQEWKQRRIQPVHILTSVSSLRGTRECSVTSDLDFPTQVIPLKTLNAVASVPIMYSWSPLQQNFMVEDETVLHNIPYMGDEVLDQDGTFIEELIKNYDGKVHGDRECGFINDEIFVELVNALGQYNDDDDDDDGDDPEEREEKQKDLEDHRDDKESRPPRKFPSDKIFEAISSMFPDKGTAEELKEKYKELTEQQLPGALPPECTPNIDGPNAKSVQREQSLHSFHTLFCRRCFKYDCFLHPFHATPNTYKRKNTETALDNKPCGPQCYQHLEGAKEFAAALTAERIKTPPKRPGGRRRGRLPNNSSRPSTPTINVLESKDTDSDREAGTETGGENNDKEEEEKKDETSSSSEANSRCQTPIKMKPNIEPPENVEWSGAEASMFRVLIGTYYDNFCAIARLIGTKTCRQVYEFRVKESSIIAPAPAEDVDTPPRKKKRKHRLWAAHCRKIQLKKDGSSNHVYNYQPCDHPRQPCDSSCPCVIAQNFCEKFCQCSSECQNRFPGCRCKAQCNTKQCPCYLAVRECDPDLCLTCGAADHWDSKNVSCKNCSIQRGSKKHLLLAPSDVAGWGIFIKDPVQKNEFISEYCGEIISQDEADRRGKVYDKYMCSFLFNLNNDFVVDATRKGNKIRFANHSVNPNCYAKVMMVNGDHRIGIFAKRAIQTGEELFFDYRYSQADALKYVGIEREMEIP", "assay": "Inhibition of EZH2 in human HeLa cells assessed as effect on PITX2 mRNA level after 6 hrs by RT-PCR analysis", "method_in_brief": "(§1)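 Cells were treated for two four-day cycles with 2 μM GSK343 or UNC1999, then left untreated or stimulated with human IFNγ for 6 h. mRNA was measured by reverse transcription quantitative PCR and normalized to β-actin. Three biological replicates were run per treatment group.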"}, "[2]": {"molecular_target": "Histone-lysine N-methyltransferase EZH2 (Homo sapiens) (UniProt Q15910)", "assay": "Inhibition of EZH2 in human HeLa cells assessed as effect on HPRT mRNA level after 6 hrs by RT-PCR analysis in presence of IFN-gamma", "method_in_brief": "as §1"}, "[3]": {"molecular_target": "Histone-lysine N-methyltransferase EZH2 (Homo sapiens) (UniProt Q15910)", "assay": "Inhibition of EZH2 in human ASPC1 cells assessed as effect on IRF1 mRNA level after 6 hrs by RT-PCR analysis in presence of IFN-gamma", "method_in_brief": "as §1"}, "[4]": {"molecular_target": "Histone-lysine N-methyltransferase EZH2 (Homo sapiens) (UniProt Q15910)", "assay": "Inhibition of EZH2 in human MCF7 cells assessed as effect on HPRT mRNA level after 6 hrs by RT-PCR analysis in presence of IFN-gamma", "method_in_brief": "as §1"}, "[5]": {"molecular_target": "Histone-lysine N-methyltransferase EZH2 (Homo sapiens) (UniProt Q15910)", "assay": "Inhibition of EZH2 in human ASPC1 cells assessed as effect on HPRT mRNA level after 6 hrs by RT-PCR analysis", "method_in_brief": "as §1"}, "[6]": {"molecular_target": "Histone-lysine N-methyltransferase EZH2 (Homo sapiens) (UniProt Q15910)", "assay": "Inhibition of EZH2 in human AsPC1 cells assessed as decrease in H3K27me3 levels at 2 uM after 6 hrs by Western blot analysis"}, "[7]": {"molecular_target": "Histone-lysine N-methyltransferase EZH2 (Homo sapiens) (UniProt Q15910)", "assay": "Inhibition of EZH2 in human A549 cells assessed as decrease in H3K27me3 levels at 2 uM after 6 hrs by Western blot analysis"}, "[8]": {"molecular_target": "Histone-lysine N-methyltransferase EZH2 (Homo sapiens) (UniProt Q15910)", "assay": "Inhibition of EZH2 in human MCF7 cells assessed as effect on IRF1 mRNA level after 6 hrs by RT-PCR analysis", "method_in_brief": "as §1"}, "[9]": {"molecular_target": "Histone-lysine N-methyltransferase EZH2 (Homo sapiens) (UniProt Q15910)", "assay": "Inhibition of EZH2 in human A549 cells assessed as effect on IRF1 mRNA level after 6 hrs by RT-PCR analysis in presence of IFN-gamma", "method_in_brief": "as §1"}, "[10]": {"molecular_target": "Histone-lysine N-methyltransferase EZH2 (Homo sapiens) (UniProt Q15910)", "assay": "Inhibition of EZH2 in human ASPC1 cells assessed as effect on PITX2 mRNA level after 6 hrs by RT-PCR analysis", "method_in_brief": "as §1"}, "[11]": {"molecular_target": "Histone-lysine N-methyltransferase EZH2 (Homo sapiens) (UniProt Q15910)", "assay": "Inhibition of EZH2 in human HeLa cells assessed as effect on PITX2 mRNA level after 6 hrs by RT-PCR analysis in presence of IFN-gamma", "method_in_brief": "as §1"}, "[12]": {"molecular_target": "Histone-lysine N-methyltransferase EZH2 (Homo sapiens) (UniProt Q15910)", "assay": "Inhibition of EZH2 in human MCF7 cells assessed as effect on HPRT mRNA level after 6 hrs by RT-PCR analysis", "method_in_brief": "as §1"}, "[13]": {"molecular_target": "Histone-lysine N-methyltransferase EZH2 (Homo sapiens) (UniProt Q15910)", "assay": "Inhibition of EZH2 in human A549 cells assessed as effect on HPRT mRNA level after 6 hrs by RT-PCR analysis", "method_in_brief": "as §1"}, "[14]": {"molecular_target": "Histone-lysine N-methyltransferase EZH2 (Homo sapiens) (UniProt Q15910)", "assay": "Inhibition of EZH2 in human HeLa cells assessed as effect on HPRT mRNA level after 6 hrs by RT-PCR analysis", "method_in_brief": "as §1"}, "[15]": {"molecular_target": "Histone-lysine N-methyltransferase EZH2 (Homo sapiens) (UniProt Q15910)", "assay": "Inhibition of EZH2 in human MCF7 cells assessed as effect on PITX2 mRNA level after 6 hrs by RT-PCR analysis", "method_in_brief": "(§2)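 Cells pretreated for two 4-day cycles with 2 µM GSK343 or UNC1999, then left unstimulated or given human IFNγ for 6 h. RNA reverse-transcribed and measured by quantitative PCR, normalized to β-actin. Three biological replicates per treatment group.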"}, "[16]": {"molecular_target": "Histone-lysine N-methyltransferase EZH2 (Homo sapiens) (UniProt Q15910)", "assay": "Inhibition of EZH2 in human A549 cells assessed as effect on PITX2 mRNA level after 6 hrs by RT-PCR analysis", "method_in_brief": "as §1"}, "[17]": {"molecular_target": "Histone-lysine N-methyltransferase EZH2 (Homo sapiens) (UniProt Q15910)", "assay": "Inhibition of EZH2 in human ASPC1 cells assessed as effect on PITX2 mRNA level after 6 hrs by RT-PCR analysis in presence of IFN-gamma", "method_in_brief": "as §1"}, "[18]": {"molecular_target": "Histone-lysine N-methyltransferase EZH2 (Homo sapiens) (UniProt Q15910)", "assay": "Inhibition of EZH2 in human MCF7 cells assessed as effect on IRF1 mRNA level after 6 hrs by RT-PCR analysis in presence of IFN-gamma", "method_in_brief": "as §2"}, "[19]": {"molecular_target": "Histone-lysine N-methyltransferase EZH2 (Homo sapiens) (UniProt Q15910)", "assay": "Inhibition of EZH2 in human MCF7 cells assessed as decrease in H3K27me3 levels at 2 uM after 6 hrs by Western blot analysis"}, "[20]": {"molecular_target": "Histone-lysine N-methyltransferase EZH2 (Homo sapiens) (UniProt Q15910)", "assay": "Inhibition of EZH2 in human A549 cells assessed as effect on IRF1 mRNA level after 6 hrs by RT-PCR analysis", "method_in_brief": "as §1"}, "[21]": {"molecular_target": "Histone-lysine N-methyltransferase EZH2 (Homo sapiens) (UniProt Q15910)", "assay": "Inhibition of EZH2 in human A549 cells assessed as effect on PITX2 mRNA level after 6 hrs by RT-PCR analysis in presence of IFN-gamma", "method_in_brief": "as §1"}, "[22]": {"molecular_target": "Histone-lysine N-methyltransferase EZH2 (Homo sapiens) (UniProt Q15910)", "assay": "Inhibition of EZH2 in human HeLa cells assessed as effect on IRF1 mRNA level after 6 hrs by RT-PCR analysis", "method_in_brief": "as §1"}, "[23]": {"molecular_target": "Histone-lysine N-methyltransferase EZH2 (Homo sapiens) (UniProt Q15910)", "assay": "Inhibition of EZH2 in human HeLa cells assessed as decrease in H3K27me3 levels at 2 uM after 6 hrs by Western blot analysis"}, "[24]": {"molecular_target": "Histone-lysine N-methyltransferase EZH2 (Homo sapiens) (UniProt Q15910)", "assay": "Inhibition of EZH2 in human MCF7 cells assessed as effect on PITX2 mRNA level after 6 hrs by RT-PCR analysis in presence of IFN-gamma", "method_in_brief": "as §2"}, "[25]": {"molecular_target": "Histone-lysine N-methyltransferase EZH2 (Homo sapiens) (UniProt Q15910)", "assay": "Inhibition of EZH2 in human ASPC1 cells assessed as effect on IRF1 mRNA level after 6 hrs by RT-PCR analysis", "method_in_brief": "as §1"}, "[26]": {"molecular_target": "Histone-lysine N-methyltransferase EZH2 (Homo sapiens) (UniProt Q15910)", "assay": "Inhibition of EZH2 in human HeLa cells assessed as effect on IRF1 mRNA level after 6 hrs by RT-PCR analysis in presence of IFN-gamma", "method_in_brief": "as §1"}, "[27]": {"molecular_target": "Histone-lysine N-methyltransferase EZH2 (Homo sapiens) (UniProt Q15910)", "assay": "Inhibition of EZH2 in human ASPC1 cells assessed as effect on HPRT mRNA level after 6 hrs by RT-PCR analysis in presence of IFN-gamma", "method_in_brief": "as §1"}, "[28]": {"molecular_target": "Histone-lysine N-methyltransferase EZH2 (Homo sapiens) (UniProt Q15910)", "assay": "Inhibition of EZH2 in human A549 cells assessed as effect on HPRT mRNA level after 6 hrs by RT-PCR analysis in presence of IFN-gamma", "method_in_brief": "as §1"}}, "note": "The source made the active and inactive calls. The rule behind the calls is not given here."}
{"smiles": "CCCc1cc(C)[nH]c(=O)c1CNC(=O)c1cc(-c2ccnc(N3CCN(C)CC3)c2)cc2c1cnn2C(C)C", "values": [{"measurement": "inhibition", "setting": "[1]", "result": "inactive"}, {"measurement": "inhibition", "setting": "[2]", "result": "inactive"}, {"measurement": "inhibition", "setting": "[3]", "result": "inactive"}, {"measurement": "inhibition", "setting": "[4]", "result": "inactive"}, {"measurement": "inhibition", "setting": "[5]", "result": "inactive"}, {"measurement": "inhibition", "setting": "[6]", "result": "Active"}, {"measurement": "inhibition", "setting": "[7]", "result": "Active"}, {"measurement": "inhibition", "setting": "[8]", "result": "inactive"}, {"measurement": "inhibition", "setting": "[9]", "result": "inactive"}, {"measurement": "inhibition", "setting": "[10]", "result": "inactive"}, {"measurement": "inhibition", "setting": "[11]", "result": "inactive"}, {"measurement": "inhibition", "setting": "[12]", "result": "inactive"}, {"measurement": "inhibition", "setting": "[13]", "result": "inactive"}, {"measurement": "inhibition", "setting": "[14]", "result": "inactive"}, {"measurement": "inhibition", "setting": "[15]", "result": "inactive"}, {"measurement": "inhibition", "setting": "[16]", "result": "inactive"}, {"measurement": "inhibition", "setting": "[17]", "result": "inactive"}, {"measurement": "inhibition", "setting": "[18]", "result": "inactive"}, {"measurement": "inhibition", "setting": "[19]", "result": "Active"}, {"measurement": "inhibition", "setting": "[20]", "result": "inactive"}, {"measurement": "inhibition", "setting": "[21]", "result": "inactive"}, {"measurement": "inhibition", "setting": "[22]", "result": "inactive"}, {"measurement": "inhibition", "setting": "[23]", "result": "Active"}, {"measurement": "inhibition", "setting": "[24]", "result": "inactive"}, {"measurement": "inhibition", "setting": "[25]", "result": "inactive"}, {"measurement": "inhibition", "setting": "[26]", "result": "inactive"}, {"measurement": "inhibition", "setting": "[27]", "result": "inactive"}, {"measurement": "inhibition", "setting": "[28]", "result": "inactive"}]}
